For series [1], the system named is L. amazonensis promastigotes. The series can be described thus: Leishmanicidal activity against promastigote forms, L. amazonensis. Type of series: cell-based, Leishmania amazonensis. In a few lines: (§1)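 Promastigotes (L. amazonensis WHOM/00LTB0016; L. infantum MHOM/MA/67/ITMAP-263) at 1 × 10⁶ cells/mL in Schneider's medium with 10% FBS were exposed to eight test compound levels (1.5–200 μg mL−1) for 72 h at 26 °C. Untreated cells were the negative control and miltefosine the standard.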

Series [2] has as its system L. infantum promastigotes. The series can be described thus: Leishmanicidal activity against promastigote forms, L. infantum. Type of series: cell-based, Leishmania infantum. In a few lines:
as §1

In series [3] the test system is T. cruzi amastigotes (Tulahuen strain). The series can be described thus: Amastigote assay. Format: cell-based. As to conditions: Trypanosoma cruzi, L929, read-out: Amastigote, IC50. Put shortly: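 Tulahuen T. cruzi expressing E. coli beta-galactosidase, grown in L-929 fibroblasts in RPMI 1640 without phenol red with 10% FBS and glutamine. Fibroblasts were seeded at 4.0 × 10³/well overnight (37 °C, 5% CO2), then given trypomastigotes at 4.0 × 10⁴/well for 2 h before the free parasites were removed. At 48 h, test compound in DMSO was added (0.625–20 μg mL−1, six levels, quadruplicate). After 7 days, 100 μM chlorophenol red β-D-galactopyranoside and 0.1% Nonidet P-40 were added overnight at 37 °C and A570 read as % growth inhibition. Benznidazole was the positive control; two independent experiments.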

Series [4] concerns L. amazonensis promastigotes. As to conditions: cited from earlier work.
Series [5] relates to L. infantum promastigotes. To be noted: cited from earlier work.
In the next series the test system is T. cruzi trypomastigotes. The series can be described thus: Cell death assessment through flow cytometry. Format: cell-based, Trypanosoma cruzi. To be noted: for double-positive (double-stained) cells (upper right quadrant): 24 hours. Put shortly:
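[…] trypomastigotes taken from infected L929 supernatant were seeded at 4 × 10⁵/well in RPMI-1640 with test compound (in DMSO) at three levels, 37 °C for 24 h. Benznidazole was the positive control and medium the negative control. Cells were washed in PBS, placed in binding buffer, and labelled with propidium iodide (50 μg mL−1 solution) plus Annexin-FITC for 15 min at room temperature in the dark. 20000 events were acquired, in triplicate, and analysed by ANOVA with Dunnett's test (p < 0.05).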

The test system of a further series is LLC-MK2 cells. To be noted: read-out: LLC-MK2, CC50, cited from earlier work.
The mark [6] stands for this setting: Leishmania amazonensis, 72 h, read-out: Promastigotes IC50L.Ama, 72 hours.
Where [7] appears, read: Leishmania infantum, 72 h, read-out: Promastigotes IC50L.Inf, 72 hours.
Setting [8] is: read-out: IC50L.inf, earlier carboxylic acids.

SMILES strings stand for the structures. Entries after “also recorded” stand apart in the source; their conditions may differ. Where two headings read alike, the source gives them in different places.

For orientation: CC50 means the concentration that lowers cell viability or growth by half.

Regarding `CCOC(=O)c1csc(NN=Cc2cccc(Cl)c2)n1` [1a, Ethyl 2-(2-(3-chlorobenzylidene)hydrazinyl)thiazole-4-carboxylate], the IC50 was found to be 189 µM in series [1] (setting [6]), 164 µM in series [2] (setting [7]) and 16.9 µM in series [3].

Consider `CCOC(=O)c1csc(NN=Cc2ccccc2Cl)n1` [1b, Ethyl 2-(2-(2-chlorobenzylidene)hydrazinyl)thiazole-4-carboxylate], for which the IC50 in series [1] (setting [6]) is 27.9 µM; in series [2] (setting [7]), 14.4 µM; in series [4] (read-out: IC50L.ama, earlier carboxylic acids) it was 34.5 µM; in series [5] (setting [8]), 59.5 µM.

Consider `CCOC(=O)c1csc(NN=Cc2ccc(OC)cc2)n1` [1c, Ethyl 2-(2-(4-methoxybenzylidene)hydrazinyl)thiazole-4-carboxylate], for which the values for the IC50 in series [1] (setting [6]), in series [2] (setting [7]) and in series [5] (setting [8]) were 392 µM, 332 µM and 85.3 µM, respectively.

For the molecule `CCOC(=O)c1csc(NN=Cc2cccc(OC)c2)n1` [1d, Ethyl 2-(2-(3-methoxybenzylidene)hydrazinyl)thiazole-4-carboxylate], the values for the IC50 in series [1] (setting [6]) and in series [2] (setting [7]) were 159 µM and 104 µM, respectively.

Take `CCOC(=O)c1csc(NN=Cc2cccc(Br)c2)n1` [1e, Ethyl 2-(2-(3-bromobenzylidene)hydrazinyl)thiazole-4-carboxylate]: the IC50 in series [1] (setting [6]) came to 246 µM; in series [2] (setting [7]), 170 µM.

As for `CCOC(=O)c1csc(NN=Cc2ccccc2Br)n1` [1f, Ethyl 2-(2-(2-bromobenzylidene)hydrazinyl)thiazole-4-carboxylate], the IC50 was 23.3 µM in series [1] (setting [6]); 24.3 µM in series [1] (read-out: Promastigotes IC50L.Ama, 72 hours); 23.5 µM in series [2] (setting [7]); 56.5 µM in series [3]. For the same molecule, in the series on T. cruzi trypomastigotes (PI / Annexin-V staining), the “cell death mechanism of T. cruzi” value was “necrosis and apoptosis; also recorded: consistent with necrosis”. Further, the “double-positive (double-stained) cells (upper right quadrant)” value in the series with T. cruzi trypomastigotes (at 4 × IC50 (1f 3.32 μM; BZD 141.6 μM)) is reported as 17.58%.

For `CCOC(=O)c1csc(NN=C(C)c2ccccc2)n1` [1g, Ethyl 2-(2-(1-phenylethylidene)hydrazinyl)thiazole-4-carboxylate], the IC50 worked out at 43 µM in series [1] (setting [6]), 37.4 µM in series [2] (setting [7]) and 40.7 µM in series [3].

For the molecule `CCOC(=O)c1csc(NN=Cc2ccco2)n1` [1h, Ethyl 2-(2-(furan-2-ylmethylene)hydrazinyl)thiazole-4-carboxylate], the results for the IC50 in series [1] (setting [6]), in series [2] (setting [7]) and in series [3] were 451 µM, 374 µM and 75.4 µM, respectively.

On to `CCOC(=O)CC1SC(=NN=Cc2ccccc2)NC1=O` (centres unmarked) [2a, Ethyl 2-((2-benzylidene)hydrazono)-4-oxothiazolidine-5-acetate], for which the IC50 turned out to be 367 µM in series [1] (setting [6]) and 365 µM in series [2] (setting [7]).

Regarding `COC(=O)CC1SC(=NN=Cc2ccc(Cl)cc2)NC1=O` (centres unmarked) [2b, Methyl 2-(2-(4-chlorobenzylidene)hydrazono)-4-oxothiazolidine-5-acetate], the results for the IC50 in series [1] (setting [6]) and in series [2] (setting [7]) were 91.4 µM and 33.2 µM, respectively.

As to `CCOC(=O)CC1SC(=NN=Cc2ccccc2Cl)NC1=O` (centres unmarked) [2c, Ethyl 2-(2-(2-chlorobenzylidene)hydrazono)-4-oxothiazolidine-5-acetate], the IC50 in series [1] (setting [6]) was 114 µM; in series [2] (setting [7]) it was 129 µM.

As to `CCOC(=O)CC1SC(=NN=Cc2ccc(Br)cc2)NC1=O` (centres unmarked) [2d, Ethyl 2-(2-(4-bromobenzylidene)hydrazono)-4-oxothiazolidine-5-acetate], the IC50 in series [1] (setting [6]) came to 14.6 µM; in series [2] (setting [7]), 14.5 µM.

For the molecule `CCOC(=O)CC1SC(=NN=Cc2cccc(Br)c2)NC1=O` (centres unmarked) [2e, Ethyl 2-(2-(3-bromobenzylidene)hydrazono)-4-oxothiazolidine-5-acetate], the IC50 is 120 µM in series [1] (setting [6]) and 116 µM in series [2] (setting [7]).

Consider `CCOC(=O)CC1SC(=NN=Cc2ccc([N+](=O)[O-])cc2)NC1=O` (centres unmarked) [2f, Ethyl 2-(2-(4-nitrobenzylidene)hydrazono)-4-oxothiazolidine-5-acetate], for which the IC50 in series [1] (setting [6]) amounted to 57.5 µM; in series [2] (setting [7]), 325 µM.

As to `CCOC(=O)CC1SC(=NN=Cc2cccc([N+](=O)[O-])c2)NC1=O` (centres unmarked) [2g, Ethyl 2-(2-(3-nitrobenzylidene)hydrazono)-4-oxothiazolidine-5-acetate], the values for the IC50 in series [1] (setting [6]) and in series [2] (setting [7]) were 309 µM and 329 µM, respectively.

Consider `CCOC(=O)CC1SC(=NN=Cc2ccccc2[N+](=O)[O-])NC1=O` (centres unmarked) [2h, Ethyl 2-(2-(2-nitrobenzylidene)hydrazono)-4-oxothiazolidine-5-acetate], for which the IC50 in series [1] (setting [6]) was 17 µM; in series [2] (setting [7]), 295 µM.

Turning to `CCOC(=O)CC1SC(=NN=Cc2ccc(OC)cc2)NC1=O` (centres unmarked) [2i, Ethyl 2-(2-(4-methoxybenzylidene)hydrazono)-4-oxothiazolidine-5-acetate], the IC50 in series [1] (setting [6]) amounted to 169 µM; in series [2] (setting [7]), 147 µM.

Turning to `CCOC(=O)CC1SC(=NN=Cc2ccccc2OC)NC1=O` (centres unmarked) [2j, Ethyl 2-(2-(2-methoxybenzylidene)hydrazono)-4-oxothiazolidine-5-acetate], the IC50 in series [1] (setting [6]) worked out at 186 µM; in series [2] (setting [7]), 236 µM.

Regarding `CCOC(=O)CC1SC(=NN=Cc2cccc(O)c2)NC1=O` (centres unmarked) [2k, Ethyl 2-(2-(3-hydroxybenzylidene)hydrazono)-4-oxothiazolidine-5-acetate], the IC50 was determined as 364 µM in series [1] (setting [6]) and 370 µM in series [2] (setting [7]).

With `CCOC(=O)CC1SC(=NN=Cc2ccccc2O)NC1=O` (centres unmarked) [2l, Ethyl 2-(2-(2-hydroxybenzylidene)hydrazono)-4-oxothiazolidine-5-acetate], the IC50 in series [1] (setting [6]) was determined as 84.3 µM; in series [2] (setting [7]), 67.3 µM.

Turning to `CCOC(=O)CC1SC(=NN=Cc2ccc(C)cc2)NC1=O` (centres unmarked) [2m, Ethyl 2-(2-(4-methylbenzylidene)hydrazono)-4-oxothiazolidine-5-acetate], the IC50 in series [1] (setting [6]) stood at 13.3 µM; in series [2] (setting [7]), 18.8 µM; in series [2] (read-out: Promastigotes IC50L.Inf, 72 hours), 18.8 µM.

Consider `CCOC(=O)CC1SC(=NN=Cc2ccccc2C)NC1=O` (centres unmarked) [2n, Ethyl 2-(2-(2-methylbenzylidene)hydrazono)-4-oxothiazolidine-5-acetate], for which the IC50 in series [1] (setting [6]) was determined as 268 µM; in series [2] (setting [7]) it was 168 µM.

Take `CCOC(=O)CC1SC(=NN=C2CCCc3ccccc32)NC1=O` (centres unmarked) [2o, Ethyl 2-((2-(3,4-dihydronaphthalen-1(2H)-ylidene))hydrazono)-4-oxo-thiazolidin-5-acetate]: the IC50 in series [1] (setting [6]) amounted to 180 µM; in series [2] (setting [7]), 176 µM.

As to `CCOC(=O)CC1SC(=NN=Cc2ccc(O)c(OC)c2)NC1=O` (centres unmarked) [2p, Ethyl 2-(2-(4-hydroxy-3-methoxybenzylidene)hydrazono)-4-oxothiazolidine-5-acetate], the IC50 in series [1] (setting [6]) was 233 µM; in series [2] (setting [7]), 320 µM.

Turning to `O=C(Cn1ccnc1[N+](=O)[O-])NCc1ccccc1` [BZD, Benznidazole, reference compound], the IC50 in series [3] is 5.65 µM. In addition, the “double-positive (double-stained) cells (upper right quadrant)” value in the series on T. cruzi trypomastigotes (at 2 × IC50 (1f 1.66 μM; BZD 70.8 μM)) amounted to 19.56%. In addition, in the series with LLC-MK2 cells (standard drug BZD), the CC50 is 615 µM.

In the case of `CCCCCCCCCCCCCCCCOP(=O)([O-])OCC[N+](C)(C)C` [Miltefosine, reference compound], in the series on LLC-MK2 cells (standard drug Miltefosine), the CC50 was 12.3 µM. Moreover, the IC50 is 36.3 µM in series [4] (read-out: Promastigotes IC50L.Ama, standard drug Miltefosine) and 53.7 µM in series [5] (read-out: Promastigotes IC50L.Inf, standard drug Miltefosine).

Source of the values: PMC8693751 (RSC Advances, 2021).
